Here are results for seven compounds from ChEMBL document CHEMBL4052805, “Discovery of novel 4(1H)-quinolone derivatives as potential antiproliferative and apoptosis inducing agents” (Bioorg Med Chem Lett, 2017).

Where a name gives a salt, the structure may show the parent alone. Activity calls are given as the source filed them. The rule behind the calls is not given here. Where only a bound is given, the exact number is not on record here.

Assay [1] deals with PC-3. Kind of assay: Cytotoxicity against human PC3 cells assessed as reduction in cell viability after 24 hrs by MTT assay. As to conditions: PC-3, 24 h.
The test system of assay [2] is HEp-2. Briefly: Cytotoxicity against human Hep2 cells assessed as reduction in cell viability after 24 hrs by MTT assay. The settings on record: HEp-2, 24 h. (Formazan colour is commonly taken as a measure of viable cells.)
In assay [3] the test system is MCF7. Briefly: Cytotoxicity against human MCF7 cells assessed as reduction in cell viability after 24 hrs by MTT assay. The settings on record: MCF7, 24 h.
Assay [4] concerns HCT-8. Briefly: Cytotoxicity against human HCT8 cells assessed as reduction in cell viability after 24 hrs by MTT assay. The settings on record: HCT-8, 24 h.
Assay [5] relates to HeLa. Briefly: Cytotoxicity against human HeLa cells assessed as reduction in cell viability after 24 hrs by MTT assay.
For assay [6], the system named is HepG2. Briefly: Cytotoxicity against human HepG2 cells assessed as reduction in cell viability after 24 hrs by MTT assay. As to conditions: HepG2, 24 h.
The test system of assay [7] is BGC-823. Kind of assay: Cytotoxicity against human BGC823 cells assessed as reduction in cell viability after 24 hrs by MTT assay. As to conditions: BGC-823, 24 h.
Assay [8] deals with HepG2. Briefly: Induction of apoptosis in human HepG2 cells assessed as viable cells at 10 ug/ml after 24 hrs by annexin V-FITC/propidium iodide staining based flow cytometry (reference value: 89.59%). The format is functional. As to conditions: HepG2, 24 h, read-out: Activity. (Flow cytometry measures light scatter and fluorescence of single cells or particles in a stream.)

The test system of assay [9] is HepG2. Briefly: Anticlonogenic activity against human HepG2 cells at 10 uM treated for 24 hrs measured after 6 days by crystal violet staining based assay. Format: functional, cell-based.
Assay [10] deals with HepG2. Briefly: Antiproliferative activity against human HepG2 cells up to 100 uM by CCK-8 assay. As to conditions: TDE = time-dependent effect. Format: functional, cell-based. The method in brief: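 HepG2 cells were seeded and left 24 h, then treated with a range of compound concentrations for 24 h. Viability was read by CCK-8 assay.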
Assay [11] relates to HepG2. Briefly: Induction of apoptosis in human HepG2 cells assessed as early apoptotic cells at 10 ug/ml after 24 hrs by annexin V-FITC/propidium iodide staining based flow cytometry (reference value: 6.56%). The format is functional.
In assay [12] the test system is HepG2. Kind of assay: Induction of apoptosis in human HepG2 cells assessed as late apoptotic cells at 10 ug/ml after 24 hrs by annexin V-FITC/propidium iodide staining based flow cytometry (reference value: 3.50%). The format is functional.
The subject of assay [13] is HepG2. Kind of assay: Induction of apoptosis in human HepG2 cells assessed as necrotic cells at 10 ug/ml after 24 hrs by annexin V-FITC/propidium iodide staining based flow cytometry (reference value: 0.36%). Format: functional.
In assay [14] the test system is HepG2. Briefly: Induction of apoptosis in human HepG2 cells assessed as viable cells at 20 ug/ml after 24 hrs by annexin V-FITC/propidium iodide staining based flow cytometry (reference value: 89.59%). Format: functional. The settings on record: HepG2, 24 h, read-out: Activity.
Assay [15] has as its system HepG2. Kind of assay: Induction of apoptosis in human HepG2 cells assessed as early apoptotic cells at 20 ug/ml after 24 hrs by annexin V-FITC/propidium iodide staining based flow cytometry (reference value: 6.56%). Format: functional.
The test system of assay [16] is HepG2. Kind of assay: Induction of apoptosis in human HepG2 cells assessed as late apoptotic cells at 20 ug/ml after 24 hrs by annexin V-FITC/propidium iodide staining based flow cytometry (reference value: 3.50%). The format is functional.
The test system of assay [17] is HepG2. Kind of assay: Induction of apoptosis in human HepG2 cells assessed as necrotic cells at 20 ug/ml after 24 hrs by annexin V-FITC/propidium iodide staining based flow cytometry (reference value: 0.36%). The format is functional.
The test system of assay [18] is HepG2. Kind of assay: Induction of apoptosis in human HepG2 cells after 24 hrs by annexin V-FITC/propidium iodide staining based flow cytometry. The format is functional, cell-based.
Assay [19] relates to HepG2. Kind of assay: Induction of apoptosis in human HepG2 cells assessed as increase in Bak protein expression at 10 to 20 ug/ml after 24 hrs by Western blot analysis. Format: functional, cell-based. A general note: In western blotting, separated proteins are transferred to a membrane and probed.
Assay [20] concerns HepG2. Briefly: Induction of DNA damage in human HepG2 cells assessed as increase in PARP level after 24 hrs by Western blot analysis. The format is functional, cell-based.
Assay [21] deals with HepG2. Kind of assay: Induction of DNA damage in human HepG2 cells assessed as increase in caspase-3 level after 24 hrs by Western blot analysis. Format: functional, cell-based.
In assay [22] the test system is HepG2. Briefly: Cell cycle arrest in human HepG2 cells assessed as accumulation at G2/M phase after 24 hrs by propidium iodide staining based flow cytometry. The format is functional.
Assay [23] concerns the target Cellular tumor antigen p53 (Homo sapiens) (UniProt P04637). Briefly: Activation of p53 (unknown origin) transfected in human HepG2 cells at 4 uM after 24 hrs by dual-luciferase assay relative to control. The format is cell-based. The gist of the method:
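HepG2 cells transfected with the pathway reporter for 24 h, then exposed to 4 μM compound for a further 24 h; reporter activity read by dual-luciferase assay.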

Assay [24] has as its system HepG2. Briefly: Increase in p53 expression in human HepG2 cells at 10 to 20 ug/ml after 24 hrs by Western blot analysis. The format is functional, cell-based.
For assay [25], the target named is Cellular tumor antigen p53 (Homo sapiens) (UniProt P04637). Kind of assay: Activation of p53 in human HepG2 cells assessed as increase in p21 expression at 10 to 20 ug/ml after 24 hrs by Western blot analysis. The format is cell-based.
Cellular tumor antigen p53 (Homo sapiens), sequence (P04637 whole entry, looked up): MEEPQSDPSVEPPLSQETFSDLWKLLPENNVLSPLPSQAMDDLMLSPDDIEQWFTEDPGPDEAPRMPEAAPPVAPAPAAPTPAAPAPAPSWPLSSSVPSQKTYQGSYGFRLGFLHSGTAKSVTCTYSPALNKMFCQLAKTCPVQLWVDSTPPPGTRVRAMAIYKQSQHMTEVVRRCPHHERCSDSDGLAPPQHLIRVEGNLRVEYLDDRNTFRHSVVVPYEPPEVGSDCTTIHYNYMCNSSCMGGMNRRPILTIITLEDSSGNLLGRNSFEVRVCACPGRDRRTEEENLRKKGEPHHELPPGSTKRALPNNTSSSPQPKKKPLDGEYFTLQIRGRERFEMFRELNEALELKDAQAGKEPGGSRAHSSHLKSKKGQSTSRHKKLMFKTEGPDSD
The test system of assay [26] is HepG2. Briefly: Downregulation of cyclin B1 expression in human HepG2 cells after 24 hrs by Western blot analysis. The format is functional, cell-based.
Assay [27] concerns HepG2. Kind of assay: Downregulation of CDK1 expression in human HepG2 cells after 24 hrs by Western blot analysis. Format: functional, cell-based.

What is called IC50 is the point on the concentration scale where inhibition reaches its midpoint. For `Oc1ccnc2cc(Cl)ccc12`, the IC50 in assay [1], in assay [2], in assay [3], in assay [4], in [5] and in assay [6] was > 50 µM in each case. Also, in assay [7], the IC50 is > 50 µM.

Take `Cl.NCCCNC(=O)c1cn(CCCc2ccccc2)c2cc(Cl)ccc2c1=O`: the viability at 10 µg/mL in assay [8] stood at 88.5%. The outcome in assay [9], in assay [19], in assay [24] and in assay [25] was Active. The Activity entry is “Tde” in assay [10]; 7.01% in assay [11]; 3.71% in assay [12]; 0.75% in assay [13]; 10.72% in assay [15]; 18.44% in [16]. For the same compound, the Activity was 4.5% in assay [17]; “Dose-dependent effect” in [18]; “Dose-dependent effect” in [20]; “Dose-dependent effect” in [21]; “Dose-dependent effect” in [22]; “Dose-dependent effect” in assay [26]. The Activity result in [27] is “Dose-dependent effect”. Moreover, the viability at 20 µg/mL in [14] stood at 66.3%. In [23], this compound returned a fold change (FC) of 1.5. The IC50 in [1] is 6.92 µM; in assay [2], 3.24 µM; in assay [3] it was 3.12 µM; in assay [4], 6.03 µM; in [5] it was 2.31 µM; in [6] it was < 1 µM. Further, in [7], the IC50 worked out at 3.2 µM.

On to `COc1cccc2c1C(=O)c1c(O)c3c(c(O)c1C2=O)C[C@@](O)(C(=O)CO)C[C@@H]3O[C@H]1C[C@H](N)[C@H](O)[C@H](C)O1` [DOXORUBICIN HYDROCHLORIDE], for which the IC50 in assay [1], in assay [2], in assay [3], in assay [4], in [5] and in assay [6] was < 1 µM in each case. Besides, the IC50 in [7] was < 1 µM.

As for `CCn1cc(C(=O)NCCCN)c(=O)c2ccc(Cl)cc21`, the IC50 in assay [1] came out at 12.6 µM; in assay [2] it was 28.2 µM; in assay [3] it was 35.5 µM; in [4] it was 31.6 µM; in [5], 20 µM; in assay [6], 13.8 µM. For the same compound, the IC50 in assay [7] was 30.2 µM.

With `C=CCn1cc(C(=O)NCCCN)c(=O)c2ccc(Cl)cc21`, the IC50 was 13.2 µM in assay [1]; 36.5 µM in assay [2]; 31.6 µM in assay [3]; 34.7 µM in assay [4]; 22.4 µM in [5]; 17 µM in assay [6]. For the same compound, the IC50 in assay [7] came out at 20 µM.

As for `CCCCn1cc(C(=O)NCCCN)c(=O)c2ccc(Cl)cc21`, the IC50 in assay [1] came out at 12 µM; in assay [2], 21.7 µM; in [3], 12.6 µM; in assay [4], 22.3 µM; in [5] it was 15 µM; in assay [6], 5.23 µM. For the same compound, in [7], the IC50 came out at 16.6 µM.

On to `NCCCNC(=O)c1cn(Cc2ccccc2)c2cc(Cl)ccc2c1=O`, for which the IC50 in assay [1] was 9.12 µM; in assay [2], 8.31 µM; in [3], 5.02 µM; in assay [4] it was 14.5 µM; in assay [5] it was 4.54 µM; in assay [6] it was 5.42 µM. Further, the IC50 in assay [7] came out at 6.71 µM.
